Bioassay records deposited in PubChem BioAssay by several laboratories.
AHR activator: activates the human aryl hydrocarbon receptor | activation, % at 5 µM | hit rate 2.5% among 320,000 | P35869 | AHR-responsive luciferase reporter cells, luminescence | AID 2796; in the data active means activation above about 47%
SMARCA2 activ: increases SMARCA2 function in MMTV reporter cells; hit rate 1% among 370,000; MG213 cells, MMTV-luciferase reporter, dexamethasone, overnight; AID 652017; activation, % at 9.1 µM; in the data active means activation above about 7.8%
SR-BI DiI-HDL act: activators of SR-BI mediated HDL lipid uptake; activation, % at 12.5 µM; CHO ldlA[mSR-BI] cells, DiI-HDL uptake fluorescence, 3 h; 100 = double the neutral-control signal; hit rate 0.096% among 320,000;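 active means mean replicate activation of at least 60% and every replicate at or above 60%; inconclusive means mean or all-replicate condition met, but not both; inactive means mean below 60% and not all replicates reaching 60%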
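material = CHO ldlA[mSR-BI] cells | medium = Ham's F12 with 0.5% BSA, HEPES 25 mM, pH 7.4 | reagent = fluorescent DiI-HDL, 10 µg/mL final | compound dosing = single-point compound dose | incubation = 3 h, 37 °C | measured by = bottom-read fluorescence, 550/595 nm | measure = HDL uptake via cellular fluorescence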
SR-BI DiI inh: mouse SR-BI HDL lipid transfer inhibition. Q61009. ldlA[mSR-BI] CHO cells, DiI-HDL uptake fluorescence, 3 h. inhibition, % at 12.5 µM. hit rate 0.96% among 320,000. AID 488896;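 active means mean replicate inhibition of at least 70% and a set share of replicates each scoring 70 or more; inconclusive means meets just one of the two criteria; inactive means fails both criteria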
Target sequence (Q61009 whole entry, looked up): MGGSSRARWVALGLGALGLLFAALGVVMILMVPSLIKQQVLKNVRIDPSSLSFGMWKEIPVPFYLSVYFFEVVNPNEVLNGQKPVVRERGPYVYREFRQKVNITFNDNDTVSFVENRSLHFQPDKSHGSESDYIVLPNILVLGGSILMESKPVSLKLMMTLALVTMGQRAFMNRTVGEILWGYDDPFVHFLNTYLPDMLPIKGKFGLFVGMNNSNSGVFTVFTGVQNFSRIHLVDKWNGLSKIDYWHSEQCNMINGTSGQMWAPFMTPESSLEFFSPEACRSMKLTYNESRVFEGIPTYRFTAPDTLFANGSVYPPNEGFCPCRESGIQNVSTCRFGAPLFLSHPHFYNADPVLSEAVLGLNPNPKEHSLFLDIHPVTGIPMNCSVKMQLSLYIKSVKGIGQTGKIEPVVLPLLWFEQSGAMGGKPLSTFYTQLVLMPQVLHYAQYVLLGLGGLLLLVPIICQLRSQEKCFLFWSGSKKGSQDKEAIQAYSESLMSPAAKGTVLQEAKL
Lipid droplet: hepatic lipid droplet formation modulation; AID 1656; inhibition, % at 6.5 µM; AML12 mouse hepatocytes, oleate lipid droplets, BODIPY imaging; hit rate 0.4% among 240,000;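 active means lipid droplet intensity inhibited by at least 50%, with more than 500 cells counted; inconclusive means wells with under 300 cells, treated as cytotoxic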
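Material – mouse AML12 hepatocyte cell line, fixed after treatment · Compound dosing – one dose, 6.5 µM compound · Times – compound with oleate, overnight · Measured by – Image-based BODIPY and DAPI two-channel analysis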
CR mimetic SO: yeast age-related superoxide inhibition as caloric restriction mimetic | hit rate 0.18% among 330,000 | superoxide response (% of plate mean), % at 10 µM | AID 2690 | S. cerevisiae aged cells, superoxide DHE fluorescence; hits give low values;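 active means superoxide response under a set limit, about three screen SD below normal, cut at about 65% in these data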;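 further: yeast aged for seven days with compound at 30 °C before DHE staining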
DiI quench: DiI fluorescence quenching in cell-free counter-screen; cell-free DiI-HDL fluorescence quenching, 30 min; hit rate 20% among 470; shares compounds with SR-BI DiI inh; AC50, µM (top dose mostly 35 µM);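 active means quenching, a falling signal, with AC50 below a set limit tied to the top valid dose, actives reach about 32 µM in these data; inconclusive means no clear call, values can overlap the other calls; inactive means rising signal, and the rest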
Numbers stand for hits; 0 = inactive; ? = inconclusive; - = not tested or not shown. Sampled rows, rich in hits. Any-hit rate of the full collection: about 4.3%.

SMILES | AHR activator | SMARCA2 activ | SR-BI DiI-HDL act | SR-BI DiI inh | Lipid droplet | CR mimetic SO | DiI quench
CN1CCc2ccc(NC(=O)c3ccc(C(F)(F)F)cc3)cc2C1 | 0 | 0 | 0 | 82 | 0 | 0 | 0
COc1ccc(OC)c2[nH]c(C(=O)N3CCC(C(=O)O)CC3)cc12 | 0 | 0 | 0 | 75 | 0 | 0 | 0
CCOC(=O)C1CCN(C(=O)C(Cc2ccc3c(c2)OCO3)NC(C)=O)CC1 (stereo unspecified) | - | 0 | - | - | - | - | -
Cc1cc(C)nc(Nc2n[nH]c(-c3ccc(C(C)(C)C)cc3)n2)n1 | 0 | 0 | 0 | 108 | 0 | 0 | 11µM
O=C(NCCc1ccccc1Cl)[C@@H]1CCCN1C(=O)[C@H](Cc1cccnc1)NC(=O)N1CCOCC1 | - | 0 | - | - | - | - | -
CCC(CO)Nc1cccc2c1S(=O)(=O)N(Cc1cn(Cc3ccc(Cl)cc3)nn1)Cc1ccccc1O2 (stereo unspecified) | - | 0 | - | - | - | - | -
Cc1ccccc1C(=O)N[C@H](C(=O)N1CCC[C@H]1C(=O)NC1CCCC1)C1CCCCC1 | - | 0 | - | - | - | - | -
CC(=O)c1c(C)[nH]c(C(=O)Nc2ccc(C)c(S(=O)(=O)Nc3ccc(C)cc3C)c2)c1C | 0 | 0 | 0 | 83 | 0 | 0 | 0
O=C1Nc2ccccc2SC1=Cc1ccccc1 | - | 0 | - | - | - | - | -
Cc1cccc(NC(=O)C2(C)CC3c4ccccc4C2c2ccccc23)c1C (stereo unspecified) | 0 | 0 | 0 | 0 | 0 | 0 | 0
CC(C)[C@H](NC(=O)c1ccco1)C(=O)OCC(=O)c1ccc2c(c1)NC(=O)CO2 | 0 | 0 | 0 | 0 | 0 | 0 | 0
COc1ccc(-c2csc(NCCc3nc4cc(Cl)c(N5CCCCC5)cc4n3CCOCCO)n2)cc1 | 0 | 0 | 0 | 83 | - | 0 | 13µM
Cc1ccc(/C=C/C(=O)Nc2sc3c(c2C#N)CCCC3)o1 | 0 | 0 | 0 | 75 | 0 | 0 | 0
N#Cc1cccc(-c2ccccc2C(=O)NC2CCCCN(Cc3ccc(Cl)cc3)C2=O)c1 (stereo unspecified) | - | 0 | - | - | - | - | -
COC(=O)[C@]12C[C@H](CC(=O)N3CCCCC3)C(=O)N(CCC3=CCCCC3)C1=C[C@H](COCc1ccccc1)O[C@@H]2C | - | 0 | - | - | - | - | -
COCCCN(C(=O)c1ccco1)c1nc(-c2ccc(OC)cc2)cs1 | 0 | 0 | 0 | 111 | 0 | 0 | 0
COc1ccc(OC)c2c1C(=O)c1ccccc1C2=O | 0 | 0 | - | - | - | 0 | -
COc1ccc(COC(=O)c2ccc(Br)c(S(=O)(=O)N3CCOCC3)c2)cc1F | 0 | 0 | 0 | 74 | - | 0 | 0
O=C(/C=C(\Nc1cccc(OC(F)F)c1)c1ccccc1)c1ccccc1 | - | 0 | - | - | - | - | -
COc1cc(NC(=O)C2CC(c3c(F)cccc3Cl)=NO2)c(OC)cc1Cl (stereo unspecified) | 0 | 0 | 0 | 82 | 0 | 0 | 0
Cc1cc(/C=N/NC(=O)c2ccncc2)c(C)n1-c1ccccc1 | 0 | 0 | 0 | 0 | 0 | 0 | -
COc1cc(NS(=O)(=O)c2ccc(NC(=O)/C=C/c3ccc([N+](=O)[O-])cc3)cc2)ncn1 | 0 | 0 | 0 | 0 | 0 | 0 | -
CCc1ccc2c(CN3CCc4ccccc43)cc(=O)oc2c1 | 0 | 0 | 0 | 0 | - | 0 | -
COc1ccc(OC)c(CCNC(=O)c2ccc(NC3=NC4CS(=O)(=O)CC4S3)cc2)c1 (stereo unspecified) | 0 | 0 | 0 | 83 | 0 | 0 | 0
O=C1C=CC(=O)N1c1ccc(Nc2ccccc2)cc1 | - | 0 | 0 | 0 | - | - | -
SMILES | AHR activator | SMARCA2 activ | SR-BI DiI-HDL act | SR-BI DiI inh | Lipid droplet | CR mimetic SO | DiI quench
COC(=O)Cn1c2nc3ccccc3nc2c2cccc(C)c21 | - | 0 | 0 | 0 | 0 | 0 | -
CCCCNC(=O)C[C@H]1C[C@@]2(C(=O)OC)C(=C[C@H](C(C)(C)C)O[C@@H]2C)N(Cc2ccccc2)C1=O | - | 0 | - | - | - | - | -
Cc1ccc(-c2csc(N3CCN(c4ccc5nc(-c6ccncc6)n(CCN6CCCCC6)c5c4)CC3)n2)cc1 | 0 | - | 0 | 70 | 0 | 0 | 0
Cc1ccc(NS(=O)(=O)c2ccc(C(=O)NNC(=O)c3ccccc3O)cc2)cc1 | 0 | 0 | 0 | 120 | - | 0 | 0.46µM
COc1ccc(CCNCC(=O)Nc2c(C)cc(C)cc2C)cc1OC | 0 | 0 | 0 | 0 | - | 0 | -
Cc1nn(-c2ccccc2)c2sc(C(=O)N3CCN(Cc4ccc(F)cc4)CC3)cc12 | - | 0 | - | - | - | - | -
Cn1c(CCN2CCN(c3ccccn3)CC2)nc2cc(NS(=O)(=O)c3ccc(Cl)cc3)ccc21 | 0 | 0 | 0 | 73 | 0 | 0 | 0
COc1ccccc1N1CCN(C(=O)c2ccc3c(c2)nc(C)n3-c2cc(OC)c(OC)c(OC)c2)CC1 | - | 0 | - | - | - | - | -
O=C1NC(=O)/C(=C/c2cccc3ccccc23)S1 | 0 | 0 | 0 | 0 | 0 | 0 | -
CC(C)CN(CC(C)C)C(=O)COn1nnc2ccc(S(=O)(=O)N3CCOCC3)cc21 | 0 | 0 | 0 | 70 | - | 0 | 0
N/C(=N\OC(=O)c1ccc(Cl)cc1)c1ccc(Cl)cc1 | 0 | 0 | - | - | 0 | 0 | -
Cc1cccc(NC(=S)NC(=O)C(c2ccccc2)c2ccccc2)n1 | 0 | 0 | 0 | 0 | - | 0 | -
Cc1ccc(CCNC(=O)C2CCN(C(=O)c3sccc3-n3cccc3)CC2)cc1 | 0 | 0 | 0 | 0 | 0 | 0 | 0
CCCCN1CCN(C2=Nc3ccccc3Sc3ccccc32)CC1 | - | 0 | - | - | - | - | -
O=C(NC1CC2CCCC(C1)N2C(=O)NC1CCCCC1)c1ccc(F)cc1 (stereo unspecified) | 0 | 0 | 0 | 0 | - | 0 | -
CC(=O)Nc1ccc(Nc2ncnc3c2cnn3-c2ccccc2)cc1 | 0 | 0 | 0 | 0 | - | 0 | -
COC(=O)c1c(C)[nH]c(C(=O)C(C)OC(=O)C2CC(=O)N(c3ccc(C)cc3)C2)c1C (stereo unspecified) | 0 | 0 | 0 | 77 | - | 0 | 0
CC1(C)CC1C(=O)Nc1ccc([N+](=O)[O-])cc1Br (stereo unspecified) | 0 | 0 | 0 | 0 | 0 | 0 | -
COc1ccccc1CNC(=O)C1CCN(C(=O)c2sccc2-n2cccc2)CC1 | 0 | 0 | 0 | ? | 0 | 0 | 0
CN(C(=O)COn1nnc2ccc(S(=O)(=O)N3CCOCC3)cc21)c1ccccc1 | 0 | 0 | 0 | 0 | - | 0 | 0
Cc1ccc2nc3sc(C(=O)N4CCOCC4)c(N)c3cc2c1 | 0 | 0 | 0 | 0 | - | 0 | -
CCOC(=O)C1=Nc2cccc3c(O)ccc1c23 | - | 0 | - | - | - | - | -
